The values below come from ChEMBL document CHEMBL1149431 (Bioorg Med Chem Lett, 2006).

Data set [1] deals with Sodium-dependent noradrenaline transporter (Homo sapiens, UniProt P23975). The data set is described as follows: Inhibition of reuptake of Norepinephrine.
Data set [2] can be described thus: Metabolic stability by incubation with human liver microsomes. It is filed as ADME, Microsome. In a few lines:
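Human liver microsomes (4 mg protein/mL) incubated with compound at 23 µM, 37 ± 1 °C, in 50 mM potassium phosphate pH 7.4 with 3 mM MgCl2 and 1 mM EDTA. Sampled at 0, 90 and 180 min; half-life calculated from loss of parent compound.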
For orientation: Microsomes from liver hold many membrane-bound enzymes, among them those of drug oxidation.

Data set [3] can be described thus: Metabolic stability by incubation with human hepatocytes. It is filed as ADME, cell-based, Liver, Hepatocyte. Put shortly:
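Compounds at 23 µM incubated separately with pooled (n = 2) cryopreserved human hepatocytes (2 million cells/mL) in phenol-red-free Waymouth's medium with FBS 4.5%, insulin, glutamine 3.6 mM, pyruvate 4.5 mM, dexamethasone 0.9 µM; 1% methanol. Samples at 0, 180, 360 min quenched in acetonitrile, protein spun off. Half-life from parent disappearance.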

Data set [4] deals with Rattus norvegicus. Nature of the data set: Effect on latency in tail flick in rat after 1 and 2 hrs of administration of 50 mg/kg, ip. Format: functional, organism-based. The arrangement: dose 50 mg/kg. Conditions: tested as the 2H-labelled form. In a few lines: (§1)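 Rat tail-flick model; single intraperitoneal dose of 50 mg/kg, with 5 mg/kg ip morphine and saline as controls. Tail-flick latency (s) read at 1, 2, 4 and 8 h after dosing. n = 9–10 per group; significance vs control by Dunnett's test (p<0.05, p<0.01).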

Data set [5] has as its system Rattus norvegicus. The data set is described as follows: Effect on latency in tail flick in rat after 1,2,4 and 8 hrs of administration of 50 mg/kg, ip. It is filed as functional, organism-based. On the set-up: dose 50 mg/kg. In a few lines:
as §1

The source made the active and inactive calls. The calls are words filed in the database; no cut-off is given here.

Chain of Sodium-dependent noradrenaline transporter (P23975 whole entry): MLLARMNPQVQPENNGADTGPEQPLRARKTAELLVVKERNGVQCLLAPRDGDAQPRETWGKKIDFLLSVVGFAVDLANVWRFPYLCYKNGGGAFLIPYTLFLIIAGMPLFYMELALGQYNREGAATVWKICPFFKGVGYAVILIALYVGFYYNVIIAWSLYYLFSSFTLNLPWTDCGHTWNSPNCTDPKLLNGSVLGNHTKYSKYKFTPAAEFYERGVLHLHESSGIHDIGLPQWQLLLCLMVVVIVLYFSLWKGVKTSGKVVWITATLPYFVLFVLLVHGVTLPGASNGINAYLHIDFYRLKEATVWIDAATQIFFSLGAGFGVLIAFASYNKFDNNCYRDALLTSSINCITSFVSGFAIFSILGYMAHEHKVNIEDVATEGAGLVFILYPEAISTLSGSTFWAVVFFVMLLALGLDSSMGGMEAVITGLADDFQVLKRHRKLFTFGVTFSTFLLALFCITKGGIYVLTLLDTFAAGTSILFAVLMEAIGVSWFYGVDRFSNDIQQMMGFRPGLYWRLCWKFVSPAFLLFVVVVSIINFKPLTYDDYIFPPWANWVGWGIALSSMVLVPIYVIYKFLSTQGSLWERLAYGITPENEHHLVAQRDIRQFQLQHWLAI

In turn, `CN(C)C[C@H]1CCCC[C@]1(O)c1cccc(O)c1` [O-DESMETHYL TRAMADOL] came in with a concentration for half-maximal inhibition (IC50) in data set [1] greater than 10 µM. The figures for the half-life in data set [2] and in data set [3] were 47 h and 26 h, respectively.
On the same counts, the results for `[2H]C([2H])([2H])N(C[C@H]1CCCC[C@]1(O)c1cccc(OC)c1)C([2H])([2H])[2H]` are 3.2 µM, 9.12 h and 14.2 h.
`COc1cccc([C@@]2(O)CCCC[C@@H]2CN(C)C)c1` [TRAMADOL] had a concentration for half-maximal inhibition (IC50) in data set [1] of 0.79 µM. Also, the half-life in data set [2] came out at 12.3 h; in data set [3], 16.1 h. The outcome with Rattus norvegicus [4], in the data set with Rattus norvegicus [5] and in the data set on Rattus norvegicus [5] (tested as the 2H-labelled form) was Active.
Take `[2H]C([2H])([2H])Oc1cccc([C@@]2(O)CCCC[C@@H]2CN(C([2H])([2H])[2H])C([2H])([2H])[2H])c1`: half-maximal inhibition in data set [1] (IC50) was put at 2 µM. The figures for the half-life in data set [2] and in data set [3] were 120 h and 60.2 h, respectively.
The corresponding values for `[2H]C([2H])([2H])Oc1cccc([C@@]2(O)CCCC[C@@H]2CN(C)C)c1` are 3.6 µM, 12.4 h and 22.2 h.
In data set [1], `[2H]C([2H])([2H])N(C[C@H]1CCCC[C@]1(O)c1cccc(O)c1)C([2H])([2H])[2H]` registered an IC50 of 6.7 µM. The half-life was found to be 12.4 h in data set [2] and 27.5 h in data set [3].

As usually defined, the IC50 is the concentration that gives 50% inhibition. Higher therefore signals weaker potency. One may read the half-life as the time in which the quantity being followed falls by half. Lower therefore signals fast loss.
